Reference: the M2OR odorant receptor database

Experiments:
Settings in all cases: stereoisomer not certain
[1] = target: T1, UniProt Q7TRX0
T1 sequence (whole entry): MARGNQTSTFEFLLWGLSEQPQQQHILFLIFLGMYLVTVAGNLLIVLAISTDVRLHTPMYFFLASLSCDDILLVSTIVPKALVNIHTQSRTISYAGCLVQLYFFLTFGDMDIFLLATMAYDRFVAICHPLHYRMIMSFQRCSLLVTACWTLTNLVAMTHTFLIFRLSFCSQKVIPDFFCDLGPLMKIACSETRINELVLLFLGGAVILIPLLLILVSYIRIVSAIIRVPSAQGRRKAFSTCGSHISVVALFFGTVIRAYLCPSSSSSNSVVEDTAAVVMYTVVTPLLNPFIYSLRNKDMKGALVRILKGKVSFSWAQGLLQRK
How it was run: (§1)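 Transient luciferase assays in mammalian cell lines were common, though methods varied by source. The values come from published papers and their supplementary material, with extra details from the original authors when needed. Responsive refers to a measured signal the original authors judged statistically different from baseline, and non-responsive (inactive) to the remainder.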

[2] = target: T2, UniProt Q8VF43
T2 sequence (whole entry): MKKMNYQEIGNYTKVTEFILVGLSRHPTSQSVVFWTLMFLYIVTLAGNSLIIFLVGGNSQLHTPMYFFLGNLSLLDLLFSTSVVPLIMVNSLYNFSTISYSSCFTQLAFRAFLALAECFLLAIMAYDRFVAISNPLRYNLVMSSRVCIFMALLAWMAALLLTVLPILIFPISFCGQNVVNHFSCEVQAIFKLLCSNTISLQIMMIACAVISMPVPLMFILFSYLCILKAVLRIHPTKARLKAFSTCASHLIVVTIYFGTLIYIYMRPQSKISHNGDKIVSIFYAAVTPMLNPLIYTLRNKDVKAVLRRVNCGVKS
How it was run: as §1

[3] = target: T3, UniProt Q8VF52
T3 sequence (whole entry): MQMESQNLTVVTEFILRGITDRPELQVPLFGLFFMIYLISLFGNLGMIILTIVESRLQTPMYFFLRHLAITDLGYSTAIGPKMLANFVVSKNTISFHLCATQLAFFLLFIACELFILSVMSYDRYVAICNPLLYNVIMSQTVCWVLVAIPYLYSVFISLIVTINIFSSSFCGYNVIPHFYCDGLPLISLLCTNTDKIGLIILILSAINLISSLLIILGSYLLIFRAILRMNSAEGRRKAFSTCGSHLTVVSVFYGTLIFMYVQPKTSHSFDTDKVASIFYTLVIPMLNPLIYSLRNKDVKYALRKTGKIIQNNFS
How it was run: as §1

[4] = target: T4, UniProt Q8VFM8
T4 sequence (whole entry): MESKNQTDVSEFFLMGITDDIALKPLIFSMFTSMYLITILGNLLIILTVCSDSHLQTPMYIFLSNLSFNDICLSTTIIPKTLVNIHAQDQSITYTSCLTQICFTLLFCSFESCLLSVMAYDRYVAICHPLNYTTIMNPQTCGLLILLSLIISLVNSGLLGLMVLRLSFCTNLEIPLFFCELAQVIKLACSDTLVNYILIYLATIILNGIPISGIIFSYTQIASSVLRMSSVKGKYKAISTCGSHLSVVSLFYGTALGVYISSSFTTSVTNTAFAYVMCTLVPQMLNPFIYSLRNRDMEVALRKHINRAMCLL
How it was run: as §1

[5] = target: T5, UniProt Q8VFP5
T5 sequence (whole entry): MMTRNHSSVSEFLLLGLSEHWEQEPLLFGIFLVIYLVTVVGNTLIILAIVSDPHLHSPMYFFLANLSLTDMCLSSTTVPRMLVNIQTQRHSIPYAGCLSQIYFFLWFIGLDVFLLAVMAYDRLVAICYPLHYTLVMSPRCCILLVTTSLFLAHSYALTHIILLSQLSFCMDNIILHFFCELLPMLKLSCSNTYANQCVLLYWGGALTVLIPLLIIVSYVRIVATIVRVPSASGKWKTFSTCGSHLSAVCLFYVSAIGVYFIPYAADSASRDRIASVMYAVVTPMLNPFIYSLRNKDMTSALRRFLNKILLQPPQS
How it was run: as §1

[6] = target: T6, UniProt Q8VG01
T6 sequence (whole entry): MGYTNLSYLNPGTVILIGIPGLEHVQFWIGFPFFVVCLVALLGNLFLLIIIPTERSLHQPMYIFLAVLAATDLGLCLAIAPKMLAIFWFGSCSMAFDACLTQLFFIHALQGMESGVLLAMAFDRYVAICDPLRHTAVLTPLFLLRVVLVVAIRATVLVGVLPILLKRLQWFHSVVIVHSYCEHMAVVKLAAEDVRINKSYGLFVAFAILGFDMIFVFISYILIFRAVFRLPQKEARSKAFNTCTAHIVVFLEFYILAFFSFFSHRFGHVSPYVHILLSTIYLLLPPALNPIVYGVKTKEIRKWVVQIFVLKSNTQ
How it was run: as §1

[7] = target: T7, UniProt Q8VG27
T7 sequence (whole entry): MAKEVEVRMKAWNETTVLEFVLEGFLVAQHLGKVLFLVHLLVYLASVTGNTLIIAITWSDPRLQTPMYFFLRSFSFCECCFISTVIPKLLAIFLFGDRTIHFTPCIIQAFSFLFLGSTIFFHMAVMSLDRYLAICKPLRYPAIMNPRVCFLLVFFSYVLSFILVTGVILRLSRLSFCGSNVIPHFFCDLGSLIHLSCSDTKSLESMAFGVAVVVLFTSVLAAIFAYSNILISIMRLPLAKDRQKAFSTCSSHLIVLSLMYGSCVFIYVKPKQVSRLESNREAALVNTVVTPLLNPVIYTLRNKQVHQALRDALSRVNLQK
How it was run: as §1

[8] = target: T8, UniProt Q7TRW1
T8 sequence (whole entry): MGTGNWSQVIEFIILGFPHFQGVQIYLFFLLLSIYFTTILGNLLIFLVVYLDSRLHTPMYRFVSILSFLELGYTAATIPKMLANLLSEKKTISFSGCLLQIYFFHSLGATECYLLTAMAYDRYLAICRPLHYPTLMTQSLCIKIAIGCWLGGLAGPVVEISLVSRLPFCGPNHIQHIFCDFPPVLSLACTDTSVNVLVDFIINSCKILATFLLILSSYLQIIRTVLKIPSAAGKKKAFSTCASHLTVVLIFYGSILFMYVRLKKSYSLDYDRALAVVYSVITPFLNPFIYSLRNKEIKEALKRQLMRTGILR
How it was run: as §1

[9] = target: T9, UniProt Q8VEU7
T9 sequence (whole entry): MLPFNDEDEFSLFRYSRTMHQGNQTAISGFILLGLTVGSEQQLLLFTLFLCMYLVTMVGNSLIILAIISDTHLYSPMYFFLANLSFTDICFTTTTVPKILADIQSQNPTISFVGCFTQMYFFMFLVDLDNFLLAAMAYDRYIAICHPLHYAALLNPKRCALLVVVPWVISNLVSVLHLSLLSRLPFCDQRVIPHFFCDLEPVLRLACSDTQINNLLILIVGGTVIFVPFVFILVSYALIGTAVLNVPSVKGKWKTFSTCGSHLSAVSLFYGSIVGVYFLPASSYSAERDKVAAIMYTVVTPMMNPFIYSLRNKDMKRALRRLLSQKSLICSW
How it was run: as §1

[10] = target: T10, UniProt Q8VF05
T10 sequence (whole entry): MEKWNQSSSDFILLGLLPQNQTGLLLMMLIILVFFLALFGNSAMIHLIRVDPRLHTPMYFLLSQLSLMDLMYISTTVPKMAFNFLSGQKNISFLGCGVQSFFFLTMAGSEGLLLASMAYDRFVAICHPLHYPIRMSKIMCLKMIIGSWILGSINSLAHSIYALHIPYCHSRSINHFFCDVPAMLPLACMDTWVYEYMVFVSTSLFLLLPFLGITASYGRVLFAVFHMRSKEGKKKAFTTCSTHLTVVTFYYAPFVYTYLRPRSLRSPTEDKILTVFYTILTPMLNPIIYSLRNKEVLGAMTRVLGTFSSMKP
How it was run: as §1

[11] = target: T11, UniProt Q8VF24
T11 sequence (whole entry): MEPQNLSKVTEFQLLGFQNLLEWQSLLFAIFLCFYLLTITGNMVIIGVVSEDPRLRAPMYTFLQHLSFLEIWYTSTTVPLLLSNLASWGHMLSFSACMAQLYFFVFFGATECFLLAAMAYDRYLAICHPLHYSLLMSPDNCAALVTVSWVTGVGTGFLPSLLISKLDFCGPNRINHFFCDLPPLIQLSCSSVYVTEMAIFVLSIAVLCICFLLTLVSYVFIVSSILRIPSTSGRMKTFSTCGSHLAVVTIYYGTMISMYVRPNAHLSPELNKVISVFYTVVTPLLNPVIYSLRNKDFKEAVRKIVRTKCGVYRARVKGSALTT
How it was run: as §1

[12] = target: T12, UniProt Q8VF44
T12 sequence (whole entry): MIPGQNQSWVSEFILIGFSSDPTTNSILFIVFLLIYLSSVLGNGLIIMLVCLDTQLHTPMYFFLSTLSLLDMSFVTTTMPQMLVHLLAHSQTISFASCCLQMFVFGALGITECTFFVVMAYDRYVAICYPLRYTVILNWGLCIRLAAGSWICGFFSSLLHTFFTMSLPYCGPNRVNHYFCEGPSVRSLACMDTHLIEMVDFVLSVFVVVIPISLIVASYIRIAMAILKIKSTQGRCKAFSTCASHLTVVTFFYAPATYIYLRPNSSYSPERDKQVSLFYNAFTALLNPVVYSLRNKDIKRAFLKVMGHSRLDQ
How it was run: as §1

[13] = target: T13, UniProt Q8VFG6
T13 sequence (whole entry): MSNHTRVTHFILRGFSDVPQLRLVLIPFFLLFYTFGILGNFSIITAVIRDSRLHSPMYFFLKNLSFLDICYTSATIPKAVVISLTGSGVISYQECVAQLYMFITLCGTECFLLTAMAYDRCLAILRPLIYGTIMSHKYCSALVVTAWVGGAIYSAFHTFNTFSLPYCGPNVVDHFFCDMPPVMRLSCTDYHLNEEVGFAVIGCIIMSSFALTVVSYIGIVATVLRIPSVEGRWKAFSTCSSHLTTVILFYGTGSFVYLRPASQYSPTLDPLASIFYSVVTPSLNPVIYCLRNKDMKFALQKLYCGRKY
How it was run: as §1

[14] = target: T14, UniProt Q8VFZ6
T14 sequence (whole entry): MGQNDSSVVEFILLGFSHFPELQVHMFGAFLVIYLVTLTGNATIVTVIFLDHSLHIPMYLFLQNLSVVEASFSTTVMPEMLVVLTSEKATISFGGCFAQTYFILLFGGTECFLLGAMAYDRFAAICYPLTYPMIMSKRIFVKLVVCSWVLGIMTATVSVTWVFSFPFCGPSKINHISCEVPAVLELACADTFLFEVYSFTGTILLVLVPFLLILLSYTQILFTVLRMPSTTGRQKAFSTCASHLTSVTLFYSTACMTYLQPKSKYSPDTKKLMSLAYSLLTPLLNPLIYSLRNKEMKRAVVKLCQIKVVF
How it was run: as §1

[15] = target: T15, UniProt Q8VG22
T15 sequence (whole entry): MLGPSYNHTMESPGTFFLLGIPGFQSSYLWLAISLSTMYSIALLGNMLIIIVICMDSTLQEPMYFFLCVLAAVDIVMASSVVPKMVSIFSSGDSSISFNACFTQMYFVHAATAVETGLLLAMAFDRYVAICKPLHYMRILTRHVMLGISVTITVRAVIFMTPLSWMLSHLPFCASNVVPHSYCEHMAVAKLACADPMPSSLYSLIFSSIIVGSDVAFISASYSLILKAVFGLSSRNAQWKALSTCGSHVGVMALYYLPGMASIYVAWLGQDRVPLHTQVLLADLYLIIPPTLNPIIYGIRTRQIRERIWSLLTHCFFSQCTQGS
How it was run: as §1

[16] = target: T16, UniProt Q8VG49
T16 sequence (whole entry): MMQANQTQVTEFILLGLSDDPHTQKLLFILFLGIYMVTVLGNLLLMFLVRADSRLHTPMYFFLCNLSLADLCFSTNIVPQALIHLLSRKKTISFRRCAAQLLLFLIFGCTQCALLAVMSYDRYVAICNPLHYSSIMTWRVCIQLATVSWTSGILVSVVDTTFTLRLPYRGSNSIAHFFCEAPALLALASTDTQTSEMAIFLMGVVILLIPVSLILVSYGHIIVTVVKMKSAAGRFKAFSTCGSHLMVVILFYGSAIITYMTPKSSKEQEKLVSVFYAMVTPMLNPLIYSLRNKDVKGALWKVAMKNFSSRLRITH
How it was run: as §1

Measured: odorant receptor agonist call;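 further: active if original authors judged signal statistically different from baseline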

CSSC
inactive: [1] | [2] | [3] | [4] | [5] | [6] | [7]

OCc1ccc2c(c1)OCO2
inactive: [1] | [2] | [3] | [4] | [5] | [6] | [7]

O=c1cc(O)c2ccccc2o1
active: [15]
inactive: [8] | [1] | [9] | [10] | [11] | [2] | [12] | [3] | [13] | [4] | [5] | [14] | [6] | [7] | [16]

C=C(C)C1CC=C(C=O)CC1 (configuration not stated)
inactive: [1] | [2] | [3] | [4] | [5] | [6] | [7]
